Measurements: ChEMBL document CHEMBL3259728, “Design, synthesis and biological evaluation of some novel substituted quinazolines as antitumor agents” (2014)

How the values were obtained:
Type in all cases: functional
[1] = tested on: T47D; test: Growth inhibition of human T47D cells at 10 uM after 48 hrs by SRB assay; conditions: read-out: GI
How it was run: (§1)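 NCI-60 primary one-dose screen run at the US NCI, with human tumour lines from nine cancer types. Compound added once at 10^-5 M, followed by 48 h incubation. End point was sulforhodamine B protein staining read spectrophotometrically. Result given as percent growth of treated cells against untreated controls, reported as % growth inhibition.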

[2] = Growth inhibition of human BT549 cells at 10 uM after 48 hrs by SRB assay; conditions: BT-549, 48 h, read-out: GI
How it was run: (§2)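 NCI primary one-dose screen. A single concentration of 10^-5 M was added to the cell culture, followed by 48 h incubation and an SRB protein-dye endpoint read spectrophotometrically. Results are growth percentage relative to untreated control cells, reported as % growth inhibition.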

[3] = Growth inhibition of human Hs578T cells at 10 uM after 48 hrs by SRB assay; conditions: Hs-578T, read-out: GI; how it was run: as §1
[4] = tested on: MDA-MB-231; test: Growth inhibition of human MDA-MB-231 cells at 10 uM after 48 hrs by SRB assay; conditions: MDA-MB-231, 48 h, read-out: GI; how it was run: as §1
[5] = tested on: MCF7; test: Growth inhibition of human MCF7 cells at 10 uM after 48 hrs by SRB assay; conditions: MCF7, 48 h, read-out: GI; how it was run: as §1
[6] = tested on: DU-145; test: Growth inhibition of human DU145 cells at 10 uM after 48 hrs by SRB assay; conditions: DU-145, 48 h, read-out: GI; how it was run: as §1
[7] = tested on: PC-3; test: Growth inhibition of human PC3 cells at 10 uM after 48 hrs by SRB assay; conditions: PC-3, 48 h, read-out: GI; how it was run: as §1
[8] = Growth inhibition of human UO31 cells at 10 uM after 48 hrs by SRB assay; conditions: UO-31, 48 h, read-out: GI; how it was run: as §1
[9] = tested on: SN12C; test: Growth inhibition of human SN12C cells at 10 uM after 48 hrs by SRB assay; conditions: read-out: GI; how it was run: as §1
[10] = Growth inhibition of human RXF393 cells at 10 uM after 48 hrs by SRB assay; conditions: RXF 393, 48 h, read-out: GI; how it was run: as §1
[11] = tested on: 786-0; test: Growth inhibition of human 786-0 cells at 10 uM after 48 hrs by SRB assay; conditions: 786-0, 48 h, read-out: GI; how it was run: as §2
[12] = Growth inhibition of human NCI-ADR-RES cells at 10 uM after 48 hrs by SRB assay; conditions: read-out: GI; how it was run: as §1
[13] = Growth inhibition of human OVCAR5 cells at 10 uM after 48 hrs by SRB assay; conditions: OVCAR-5, 48 h, read-out: GI; how it was run: as §1
[14] = Growth inhibition of human OVCAR3 cells at 10 uM after 48 hrs by SRB assay; conditions: OVCAR-3, 48 h, read-out: GI; how it was run: as §1
[15] = tested on: IGROV-1; test: Growth inhibition of human IGROV1 cells at 10 uM after 48 hrs by SRB assay; conditions: IGROV-1, 48 h, read-out: GI; how it was run: as §1
[16] = tested on: SK-MEL-5; test: Growth inhibition of human SK-MEL-5 cells at 10 uM after 48 hrs by SRB assay; conditions: SK-MEL-5, 48 h, read-out: GI; how it was run: as §1
[17] = tested on: MDA-MB-435; test: Growth inhibition of human MDA-MB-435 cells at 10 uM after 48 hrs by SRB assay; conditions: MDA-MB-435, 48 h, read-out: GI; how it was run: as §1
[18] = tested on: M14; test: Growth inhibition of human M14 cells at 10 uM after 48 hrs by SRB assay; conditions: M14, 48 h, read-out: GI; how it was run: as §1
[19] = tested on: Malme-3M; test: Growth inhibition of human MALME-3M cells at 10 uM after 48 hrs by SRB assay; conditions: read-out: GI; how it was run: as §1
[20] = tested on: U-251; test: Growth inhibition of human U251 cells at 10 uM after 48 hrs by SRB assay; conditions: U-251, 48 h, read-out: GI; how it was run: as §1
[21] = tested on: SNB-75; test: Growth inhibition of human SNB75 cells at 10 uM after 48 hrs by SRB assay; conditions: SNB-75, 48 h, read-out: GI; how it was run: as §1
[22] = tested on: SNB-19; test: Growth inhibition of human SNB19 cells at 10 uM after 48 hrs by SRB assay; conditions: SNB-19, 48 h, read-out: GI; how it was run: as §1
[23] = Growth inhibition of human SF539 cells at 10 uM after 48 hrs by SRB assay; conditions: SF-539, 48 h, read-out: GI; how it was run: as §1
[24] = tested on: SW-620; test: Growth inhibition of human SW620 cells at 10 uM after 48 hrs by SRB assay; conditions: SW-620, 48 h, read-out: GI; how it was run: as §1
[25] = tested on: KM12; test: Growth inhibition of human KM12 cells at 10 uM after 48 hrs by SRB assay; conditions: KM12, 48 h, read-out: GI; how it was run: as §1
[26] = tested on: HT-29; test: Growth inhibition of human HT-29 cells at 10 uM after 48 hrs by SRB assay; conditions: HT-29, 48 h, read-out: GI; how it was run: as §1
[27] = Growth inhibition of human HCT15 cells at 10 uM after 48 hrs by SRB assay; conditions: HCT-15, 48 h, read-out: GI; how it was run: as §1
[28] = tested on: COLO 205; test: Growth inhibition of human COLO205 cells at 10 uM after 48 hrs by SRB assay; conditions: COLO 205, 48 h, read-out: GI; how it was run: as §2
[29] = tested on: NCI-H522; test: Growth inhibition of human NCI-H522 cells at 10 uM after 48 hrs by SRB assay; conditions: NCI-H522, 48 h, read-out: GI; how it was run: as §1
[30] = tested on: NCI-H322M; test: Growth inhibition of human NCI-H322M cells at 10 uM after 48 hrs by SRB assay; conditions: read-out: GI; how it was run: as §1
[31] = tested on: NCI-H23; test: Growth inhibition of human NCI-H23 cells at 10 uM after 48 hrs by SRB assay; conditions: NCI-H23, 48 h, read-out: GI; how it was run: as §1
[32] = tested on: NCI-H226; test: Growth inhibition of human NCI-H226 cells at 10 uM after 48 hrs by SRB assay; conditions: NCI-H226, 48 h, read-out: GI; how it was run: as §1
[33] = tested on: HOP-62; test: Growth inhibition of human HOP62 cells at 10 uM after 48 hrs by SRB assay; conditions: HOP-62, 48 h, read-out: GI; how it was run: as §1
[34] = Growth inhibition of human EKVX cells at 10 uM after 48 hrs by SRB assay; conditions: read-out: GI; how it was run: as §1
[35] = tested on: SR; test: Growth inhibition of human SR cells at 10 uM after 48 hrs by SRB assay; conditions: read-out: GI; how it was run: as §1
[36] = tested on: CCRF-CEM; test: Growth inhibition of human CCRF-CEM cells at 10 uM after 48 hrs by SRB assay; conditions: read-out: GI; how it was run: as §2
[37] = Growth inhibition of human OVCAR8 cells at 10 uM after 48 hrs by SRB assay; conditions: OVCAR-8, 48 h, read-out: GI; how it was run: as §1
[38] = tested on: SK-MEL-28; test: Growth inhibition of human SK-MEL-28 cells at 10 uM after 48 hrs by SRB assay; conditions: SK-MEL-28, 48 h, read-out: GI; how it was run: as §1
[39] = Growth inhibition of human HOP92 cells at 10 uM after 48 hrs by SRB assay; conditions: HOP-92, 48 h, read-out: GI; how it was run: as §1

Compound | inhibition of growth at 10 µM [2] [%] | inhibition of growth at 10 µM [3] [%] | inhibition of growth at 10 µM [4] [%] | inhibition of growth at 10 µM [5] [%] | inhibition of growth at 10 µM [6] [%] | inhibition of growth at 10 µM [7] [%] | inhibition of growth at 10 µM [8] [%] | inhibition of growth at 10 µM [9] [%] | inhibition of growth at 10 µM [10] [%] | inhibition of growth at 10 µM [11] [%] | inhibition of growth at 10 µM [12] [%] | inhibition of growth at 10 µM [13] [%] | inhibition of growth at 10 µM [14] [%] | inhibition of growth at 10 µM [15] [%] | inhibition of growth at 10 µM [16] [%] | inhibition of growth at 10 µM [17] [%] | inhibition of growth at 10 µM [18] [%] | inhibition of growth at 10 µM [19] [%] | inhibition of growth at 10 µM [20] [%] | inhibition of growth at 10 µM [21] [%] | also measured
Cc1ccc(-c2nc3ccc(Cl)cc3c(=O)n2NC(=O)CNN)cc1 | < 10 | 40 | 62 | 22 | 28 | 33 | 25 | 33 | 11 | 22 | 24 | 18 | 45 | 41 | 11 | < 10 | 17 | 14 | 58 | 25 | inhibition of growth at 10 µM [1]: 52%; inhibition of growth at 10 µM [22]: 22%; inhibition of growth at 10 µM [23]: 54%; inhibition of growth at 10 µM [24]: 28%; inhibition of growth at 10 µM [25]: 21%; inhibition of growth at 10 µM [26]: 33%; inhibition of growth at 10 µM [27]: 16%; inhibition of growth at 10 µM [28]: 28%; inhibition of growth at 10 µM [29]: 61%; inhibition of growth at 10 µM [30]: 29%; inhibition of growth at 10 µM [31]: 13%; inhibition of growth at 10 µM [32]: 35%; inhibition of growth at 10 µM [33]: 83%; inhibition of growth at 10 µM [34]: 34%; inhibition of growth at 10 µM [35]: 13%; inhibition of growth at 10 µM [36]: < 10%; inhibition of growth at 10 µM [37]: 23%; inhibition of growth at 10 µM [38]: 23%
Cc1ccc(C2=Nc3ccc(Cl)cc3C3=NNCC(=O)NN23)cc1 | < 10 | < 10 | 11 | < 10 | < 10 | < 10 | 18 | < 10 | < 10 | < 10 | < 10 | < 10 | < 10 | < 10 | < 10 | < 10 | < 10 | < 10 | < 10 | < 10 | inhibition of growth at 10 µM [22]: < 10%; inhibition of growth at 10 µM [23]: < 10%; inhibition of growth at 10 µM [24]: < 10%; inhibition of growth at 10 µM [25]: < 10%; inhibition of growth at 10 µM [26]: < 10%; inhibition of growth at 10 µM [27]: < 10%; inhibition of growth at 10 µM [28]: < 10%; inhibition of growth at 10 µM [29]: < 10%; inhibition of growth at 10 µM [30]: < 10%; inhibition of growth at 10 µM [31]: < 10%; inhibition of growth at 10 µM [39]: < 10%; inhibition of growth at 10 µM [32]: < 10%; inhibition of growth at 10 µM [33]: < 10%; inhibition of growth at 10 µM [34]: 12%; inhibition of growth at 10 µM [35]: < 10%; inhibition of growth at 10 µM [36]: < 10%; inhibition of growth at 10 µM [37]: < 10%; inhibition of growth at 10 µM [38]: < 10%
